pIC50: −log10 of the molar value. “And” between values parts separate entries of the source, which are not always exact repeats. Identical values can stand only once. Each block holds one compound with its values, some of them ahead of it.
How the values were obtained:
[1] = molecular target: aromatase; settings: cited from earlier work; for aromatase inhibition of naturally occurring isoflavones (in words): literature background
[2] = molecular target: T1, recombinant human aromatase (CYP19) (Homo sapiens, UniProt P11511); experiment: Fluorescence-based aromatase activity assay; type: biochemical; settings: for increase in inhibition potency compared to model compound 1a: ratio of aromatase IC50 values versus 1a; for aromatase inhibition (in words): recombinant human aromatase, fluorescence assay
T1 sequence (P11511 1-503): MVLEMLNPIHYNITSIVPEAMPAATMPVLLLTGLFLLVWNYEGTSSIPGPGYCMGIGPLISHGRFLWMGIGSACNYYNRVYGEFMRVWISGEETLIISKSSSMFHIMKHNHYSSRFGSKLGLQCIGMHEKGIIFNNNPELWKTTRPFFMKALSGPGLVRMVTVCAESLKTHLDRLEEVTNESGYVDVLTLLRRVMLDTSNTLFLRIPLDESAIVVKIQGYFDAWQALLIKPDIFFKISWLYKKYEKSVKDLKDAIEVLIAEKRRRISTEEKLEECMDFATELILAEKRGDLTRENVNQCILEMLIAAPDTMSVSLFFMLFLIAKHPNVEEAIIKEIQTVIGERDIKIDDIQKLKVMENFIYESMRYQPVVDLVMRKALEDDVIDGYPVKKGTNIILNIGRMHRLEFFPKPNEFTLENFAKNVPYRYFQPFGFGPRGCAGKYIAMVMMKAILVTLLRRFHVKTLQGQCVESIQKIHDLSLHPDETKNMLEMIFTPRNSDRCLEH
How it was run: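 Baculovirus/insect-cell-expressed human aromatase with P450 reductase; 3-fold serial dilutions from acetonitrile stocks, preincubated 10 min at 37 °C with NADPH-regenerating cofactor mix (pH 7.5). Enzyme/MFC solution (pH 7.4) was added, then 30 min at 37 °C, Tris stop, fluorescence ex 409/em 530 nm. Interfering compounds: DBF substrate, 2 h, NaOH stop.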

Structure (SMILES): O=C1c2ccccc2OCC1c1ccc(O)c(O)c1 (stereo not shown) [3′,4′-dihydroxyisoflavanone]
pIC50 ([1]; aromatase, isoflavanone compounds, ref 20b): 3.70 and ≤ 3.70

Structure (SMILES): O=c1c(-c2ccc(O)cc2)coc2cc(O)ccc12 [daidzein]
aromatase inhibition of naturally occurring isoflavones (in words) [1]: either inactive or weak inhibitors

increase in inhibition potency compared to model compound 1a [2]: fivefold
Structure (SMILES): O=C1c2ccccc2OCC1c1cccnc1 (stereo not shown) [Compound 3b, 3-(Pyridin-3-yl)chroman-4-one]

increase in inhibition potency compared to model compound 1a [2]: 12 fold
Structure (SMILES): O=C1c2ccccc2OCC1c1ccc(Oc2ccccc2)cc1 (stereo not shown) [Compound 1h, 3-(4-Phenoxyphenyl)chroman-4-one]

Structure (SMILES): O=C1c2ccccc2OCC1c1cc2ccccc2c2ccccc12 (stereo not shown) [Compound 1j, 3-(Phenanthren-9-yl)chroman-4-one]
aromatase inhibition (in words) [2]: no significant inhibition

Structure (SMILES): O=c1c(-c2ccc(O)cc2)coc2cc(O)cc(O)c12 [genistein]
aromatase inhibition of naturally occurring isoflavones (in words) [1]: either inactive or weak inhibitors

increase in inhibition potency compared to model compound 1a [2]: threefold
Structure (SMILES): COc1cc(OC)cc(C2COc3ccccc3C2=O)c1 (stereo not shown) [Compound 2g, 3-(3,5-Dimethoxyphenyl)chroman-4-one]

Structure (SMILES): O=C1c2ccccc2OCC1c1ccsc1 (stereo not shown) [Compound 3a, 3-(Thiophen-3-yl)chroman-4-one]
aromatase inhibition (in words) [2]: did not exhibit a significant increase in potency

aromatase inhibition (in words) [2]: Enhanced inhibitory effects
Structure (SMILES): O=C1c2cc(Cl)ccc2OCC1c1ccccc1 (stereo not shown) [Compound 4b, 6-Chloro-3-phenylchroman-4-one]

aromatase inhibition (in words) [2]: reduced the binding affinity
Structure (SMILES): CC(C)(C)c1ccc2c(c1)C(=O)C(c1ccccc1)CO2 (stereo not shown) [Compound 4d, 6-tert-Butyl-3-phenylchroman-4-one]

aromatase inhibition (in words) [2]: no significant inhibition
Structure (SMILES): O=C1c2ccccc2OCC1c1ccc(-c2ccccc2)cc1 (stereo not shown) [Compound 1i, 3-(Biphenyl-4-yl)chroman-4-one]

Structure (SMILES): O=c1c(-c2ccccc2)coc2ccccc12 [isoflavone, 3-phenylbenzopyrone]
aromatase inhibition of scaffold (in words) ([1]; ref 20b): inactive

Structure (SMILES): COc1cc2c(=O)c(-c3ccc(O)cc3)coc2cc1O [glycitein]
aromatase inhibition of naturally occurring isoflavones (in words) [1]: either inactive or weak inhibitors
